The list is not random: actives were taken first. Their share in the collection is about 2.7%.
TPT1 inhibitor – Candida albicans TPT1 enzyme inhibitors, primary screen, biochemical, fluorescence polarization; tRNA 2'-phosphotransferase TPT1 (Candida albicans SC5314); recombinant caTPT1, FP RNA substrate dephosphorylation; inhibition, % at 5 µM; 300,000 tested, 0.81% active;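 active = inhibition above the mean of all tested compounds plus 3 SD, set per screening campaign, cut at about 24% in these data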;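 also: plate controls were DMSO alone for no effect and ferristatin control at 100 nM for full effect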
Rpn11 inh – Rpn11 (PSMD14) deubiquitinase inhibitors, primary screen, biochemical, fluorescence polarization, uHTS. 26S proteasome non-ATPase regulatory subunit 14 (Homo sapiens), O00487. human 26S proteasome, Ub4-pepOG fluorescence polarization; 20S core pre-blocked with epoxomicin. inhibition, % at 20 µM. 360,000 tested, 0.59% active. AID 588493, 2011;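 active = inhibition at 20 µM, scaled to each plate's controls, above about 33%, limit read from the data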
HNF4A DNA FP – change in binding of human HNF4A to DNA, primary screen, biochemical, fluorescence polarization, FITC-DNA; Hepatocyte nuclear factor 4-alpha (Homo sapiens), P41235; 1 h; activity change, % at 10 µM; 360,000 tested, 0.3% active; AID 1224865, 2016; in the data active = activity change above about 30%, passing the limit was not always enough
Target sequence (P41235 whole entry, looked up): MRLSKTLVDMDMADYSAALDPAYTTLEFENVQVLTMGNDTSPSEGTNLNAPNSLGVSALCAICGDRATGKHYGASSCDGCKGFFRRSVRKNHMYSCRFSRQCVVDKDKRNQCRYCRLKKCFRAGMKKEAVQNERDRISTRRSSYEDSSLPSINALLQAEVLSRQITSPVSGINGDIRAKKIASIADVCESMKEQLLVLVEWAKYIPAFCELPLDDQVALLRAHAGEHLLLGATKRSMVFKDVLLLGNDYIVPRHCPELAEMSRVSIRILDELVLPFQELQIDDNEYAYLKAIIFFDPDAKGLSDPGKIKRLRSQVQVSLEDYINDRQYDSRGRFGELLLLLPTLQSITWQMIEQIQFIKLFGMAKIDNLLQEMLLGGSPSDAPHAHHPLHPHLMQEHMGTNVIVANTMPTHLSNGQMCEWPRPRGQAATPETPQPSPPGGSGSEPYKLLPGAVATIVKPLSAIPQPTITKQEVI
NadD inh – inhibitors of S. aureus NadD, primary screen, biochemical, colorimetric, uHTS. inhibition, % at 20 µM. AID 602399, 2012. purified NadD enzyme, colorimetric absorbance read-out. 360,000 tested, 0.78% active; in the data active = inhibition above about 26%
PP1 inh – PP1-alpha phosphatase inhibitors, primary screen, counter-screen for PP5 inhibitor project, biochemical, fluorescence, OMFP substrate, single point; AID 2235, 2010; purified PP1alpha; inhibition, % at 6.7 µM; 320,000 tested, 0.9% active;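 active = inhibition above the mean inhibition of all tested compounds plus 3 SD, computed separately for each screening campaign, cut at about 15% in these data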
CSN deneddyl inh – inhibitors of CSN-mediated cullin deneddylation, primary screen, biochemical, fluorescence polarization, uHTS. COP9 signalosome complex subunit 5 (Homo sapiens), Q92905. Purified CSN, SCF-Nedd8-OG deneddylation. inhibition, % at 12.5 µM. 360,000 tested, 0.38% active. AID 651999, 2013;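 active = pattern-corrected inhibition above about 35%, with an unprinted fluorescence ratio check between 0.5 and 1.5, limit read from the data, passing the limit was not always enough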;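 also: 0% = enzyme with substrate and 100% = substrate without enzyme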
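test system = HEK293T-derived human Csn5 enzyme | amount = 0.24 nM Csn5 enzyme, final concentration | medium = Tris/NaCl/DTT buffer, pH 7.5 | schedule = 90 min reaction at room temperature | signal = FP | evaluation = inhibition of Csn5 cleavage, % | compound dosing = single dose of 12.5 µM compound with 0.25% DMSO | probe or stimulus = 10 nM SCFSkp2-Nedd8OG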
NadD inh conf – inhibitors of S. aureus NadD, confirmation, biochemical, colorimetric, single concentration. purified S. aureus NadD, colorimetric enzyme assay. 2,000 tested, 13% active. AID 624309, 2012. inhibition, % at 20 µM. shares compounds with NadD inh; in the data active = inhibition mostly above about 42%, no sharp cut-off; inactive = mostly below about 42%
* marks the source's active call; other numbers are inactive results; x = no result shown.

SMILES	TPT1 inhibitor	Rpn11 inh	HNF4A DNA FP	NadD inh	PP1 inh	CSN deneddyl inh	NadD inh conf
Cc1cc(-c2csc(N)n2)c(C)n1CCC(C)C	1	-36	2	34*	16*	4	11
CCCNc1c(F)c(F)c2c(C)c3ccccc3nc2c1F	-116	-34	-60	39*	3	19	17
Cc1sc(NC(=O)Cc2ccc3c(c2)OCO3)nc1-c1ccc2c(c1)CCN2C(=O)c1ccccc1F	0	4	2	37*	9	-1	20
O=C(N/N=C/c1ccccn1)c1cc(-c2ccc(Br)cc2)nc2ccccc12	-2	18	-1	32*	7	-3	6
COc1ccccc1-c1cc(C(=O)N/N=C/c2ccc(C)s2)c2ccccc2n1	0	1	-4	32*	-1	1	16
CCOc1ccc(N/C=C/C(=O)c2ccc(OC)c(OC)c2)cc1	0	3	1	-4	5	2	x
Cc1ccc([N+](=O)[O-])cc1-c1ccc(/C=N/NC(=O)c2cc3c(ccc4ccccc43)o2)o1	4	6	1	33*	-5	0	-5
O=C1CC(/C=C/c2ccccn2)=Nc2ccccc2N1	-4	4	7	1	-3	3	x
CC1(C)Cc2c(sc3c2c(=N)n(Cc2ccco2)c(=O)n3Cc2ccc(Cl)cc2)CO1	4	26	3	32*	9	3	20
Cc1ccc2[nH]c(C)c(CCNC(=O)c3cc4cc([N+](=O)[O-])ccc4oc3=O)c2c1	-3	5	0	33*	2	-9	5
N#CCn1cc(/C=N/NC(=O)c2cc3c(ccc4ccccc43)o2)c2ccccc21	9	18	1	31*	9	9	24
CCc1nn(CC(=O)NCCCN2CCN(C)CC2)c(=O)c2cc3sc(C)cc3n12	1	-4	-2	1	-1	-2	x
O=C1CCC(C(=O)N2CCCC(Nc3ccc(F)cc3)C2)=NN1 (centres undefined)	-4	-8	-1	-7	-1	0	x
COc1ccc(-c2csc(/C(C#N)=C\c3ccc(O)c([N+](=O)[O-])c3)n2)cc1OC	2	17	-1	27*	-4	32	11
COC(=O)c1ccc(-n2c(C)cc(C(=O)COC(=O)CC3Sc4ccccc4NC3=O)c2C)cc1 (centres undefined)	-2	-4	4	9	10	12	x
COc1cc(CC(=O)OCC(=O)N2C(C)CCCC2C)cc(OC)c1OC (centres undefined)	1	2	-2	-2	-2	7	x
CSc1nnc(-c2cccn(Cc3ccccc3)c2=O)o1	2	-3	1	-1	2	5	x
O=[N+]([O-])c1ccccc1/C=C/C=N/n1c(-c2ccccc2)n[nH]c1=S	1	-6	0	6	-5	-4	x
CC1=C/C(=C\c2ccc(Br)o2)C(=O)O1	6	5	-37	-4	0	32	x
O=C(Nc1ccc(Cl)cc1)[C@@H]1[C@@H]2C(=O)N(c3ccc(Cl)cc3)C(=O)[C@@H]2[C@H]2C=CC=NN21	5	12	5	37*	12	1	11
COc1cc(/C=N/NC(=O)Cn2nc([N+](=O)[O-])cc2C)cc(Br)c1OCc1ccccc1	-2	1	-4	35*	3	4	10
CCOc1ccc(Br)cc1/C=N/O	-6	10	0	0	-2	-1	x
CCC(C)(C)C1CCC2(CC1)NC(=O)N(CC(=O)NC(C)CCc1ccccc1)C2=O (centres undefined)	x	0	-1	48*	x	2	-21
